Activity calls are given as the source filed them. No cut-off for these calls is given here.
How the values were obtained:
Calvarial osteoblast [1] = test: Induction of osteoblast differentiation in mouse calvarial osteoblast assessed as increase in mineralization nodules at 1 pM incubated for 15 days by alizarin-red S dye based colorimetric analysis; type: functional, cell-based; details: time 15.0 day
How it was run: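 Calvarial osteoblasts were seeded at 2×10³ cells/well in differentiation medium (10 mM β-glycerophosphate, ascorbic acid) and cultured ± 1 pM with medium changed every 48 h. Cells were fixed in 4% formaldehyde and stained with 40 mM alizarin red S. Dye was extracted in 10% acetic acid at 85 °C, neutralized with ammonium hydroxide and read at 405 nm. n = 3.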

Mus musculus [2] = test: In vivo osteogenic activity in ovariectomized BALB/c mouse assessed as decrease in trabecular spacing at 1 to 10 mg/kg, po via gavage administered for 1 month by microCT imaging analysis; type: functional, organism-based; details: dose 1-10 mg/kg, time 1.0 months
How it was run: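 Ovariectomized female balb/c mice, 8 weeks old, 10 per group, received 1.0 or 10.0 mg kg-1 once daily by oral gavage (gum acacia vehicle) for 4 weeks, alongside sham and Ovx vehicle groups. Femurs were scanned by microCT. BV/TV, Tb.N and Tb.Sp were derived by the mean intercept length method. Mean ± SE.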

Mus musculus [3] = test: In vivo osteogenic activity in ovariectomized BALB/c mouse assessed as increase in energy required to break bone at 1 to 10 mg/kg, po via gavage administered for 1 month by TKC Muromachi bone strength testing method; type: functional, organism-based; details: dose 1-10 mg/kg, time 1.0 months
How it was run: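 Ovariectomized balb/c mice were gavaged with 1 or 10 mg kg-1 daily for one month. Bones were then tested on a bone strength tester for energy, stiffness and force to break. Mean ± SEM compared with the Ovx vehicle group.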

[4] = Initial concentration in Sprague-Dawley rat at 1 mg/kg, iv measured upto 24 hrs by LC-MS/MS analysis; type: ADME, organism-based; details: in vivo
[5] = Elimination rate constant in Sprague-Dawley rat at 1 mg/kg, po measured upto 24 hrs by LC-MS/MS analysis; type: ADME, organism-based; details: in vivo
How it was run: (§1)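 Female Sprague-Dawley rats (n = 4), fasted overnight 12–14 h, dosed orally at 1 mg kg-1 as a 0.25% CMC suspension and fed 3 h post-dose. Retro-orbital blood was taken from 0.25 to 24 h. Plasma was hexane-extracted and assayed by LC-MS/MS. Cmax and Tmax were read from the data; other parameters came from non-compartmental analysis. Mean ± S.D.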

[6] = Half life in Sprague-Dawley rat at 1 mg/kg, po measured upto 24 hrs by LC-MS/MS analysis; type: ADME, organism-based; details: in vivo; how it was run: as §1
[7] = Tmax in Sprague-Dawley rat at 1 mg/kg, po measured upto 24 hrs by LC-MS/MS analysis; type: ADME, organism-based; details: in vivo; how it was run: as §1
[8] = Acute toxicity in Swiss albino mouse assessed as body weight at 50 mg/kg, po observed on day 1 (reference value: 20.38 +/- 0.24 g); type: organism-based; details: in vivo, 24 h, time 1 day
[9] = Acute toxicity in Swiss albino mouse assessed as body weight at 300 mg/kg, po observed on day 1 (reference value: 20.38 +/- 0.24 g); type: organism-based; details: in vivo, 24 h, time 1 day
[10] = Acute toxicity in Swiss albino mouse assessed as body weight at 1000 mg/kg, po observed on day 1 (reference value: 20.38 +/- 0.24 g); type: organism-based; details: in vivo, 24 h, time 1 day
[11] = Acute toxicity in Swiss albino mouse assessed as ALKP level at 50 mg/kg, po measured after 7 days (reference value: 379.25 +/- 27.08 U/L); type: organism-based; details: in vivo, 168 h, time 7 day
[12] = Acute toxicity in Swiss albino mouse assessed as SGPT level at 5 mg/kg, po measured after 7 days (reference value: 14.04 +/- 1.45 U/L); type: organism-based; details: in vivo, 168 h, time 7 day
[13] = Acute toxicity in Swiss albino mouse assessed as SGPT level at 50 mg/kg, po measured after 7 days (reference value: 14.04 +/- 1.45 U/L); type: organism-based; details: in vivo, 168 h, time 7 day
[14] = Acute toxicity in Swiss albino mouse assessed as albumin level at 5 mg/kg, po measured after 7 days (reference value: 3.24 +/- 0.30 g/dL); type: organism-based; details: in vivo, 168 h, time 7 day
[15] = Acute toxicity in Swiss albino mouse assessed as reduced GSH level at 50 mg/kg, po measured after 7 days (reference value: 18.20 +/- 1.56 ug/mg of protein); type: organism-based; details: in vivo, 168 h, time 7 day
[16] = Acute toxicity in Swiss albino mouse assessed as reduced GSH level at 1000 mg/kg, po measured after 7 days (reference value: 18.20 +/- 1.56 ug/mg of protein); type: organism-based; details: in vivo, 168 h, time 7 day
[17] = Acute toxicity in Swiss albino mouse assessed as malondialdehyde level at 5 mg/kg, po measured after 7 days (reference value: 0.14 +/- 0.01 nM/mg); type: organism-based; details: in vivo, 168 h, time 7 day
[18] = Acute toxicity in Swiss albino mouse assessed as neutrophil count at 300 mg/kg, po measured after 7 days (reference value: 41.50 +/- 4.08 %); type: organism-based; details: in vivo, 168 h, time 7 day
[19] = Acute toxicity in Swiss albino mouse assessed as neutrophil count at 1000 mg/kg, po measured after 7 days (reference value: 41.50 +/- 4.08 %); type: organism-based; details: in vivo, 168 h, time 7 day
[20] = Acute toxicity in Swiss albino mouse assessed as eosinophil count at 50 mg/kg, po measured after 7 days (reference value: 6.34 +/- 1.04 %); type: organism-based; details: in vivo, 168 h, time 7 day
[21] = Acute toxicity in Swiss albino mouse assessed as basophil count at 300 mg/kg, po measured after 7 days (reference value: 1.50 +/- 0.29 %); type: organism-based; details: in vivo, 168 h, time 7 day
[22] = Acute toxicity in Swiss albino mouse assessed as absolute brain weight at 5 mg/kg, po measured after 7 days (reference value: 0.37 +/- 0.02 g); type: organism-based; details: in vivo, 168 h, time 7 day
[23] = Acute toxicity in Swiss albino mouse assessed as absolute kidney weight at 5 mg/kg, po measured after 7 days (reference value: 0.29 +/- 0.02 g); type: organism-based; details: in vivo, 168 h, time 7 day
[24] = Acute toxicity in Swiss albino mouse assessed as absolute kidney weight at 50 mg/kg, po measured after 7 days (reference value: 0.29 +/- 0.02 g); type: organism-based; details: in vivo, 168 h, time 7 day
[25] = Acute toxicity in Swiss albino mouse assessed as absolute kidney weight at 300 mg/kg, po measured after 7 days (reference value: 0.29 +/- 0.02 g); type: organism-based; details: in vivo, 168 h, time 7 day
[26] = Acute toxicity in Swiss albino mouse assessed as relative liver weight at 5 mg/kg, po measured after 7 days (reference value: 6.81 +/- 2.14 %); type: organism-based; details: in vivo, 168 h, time 7 day
[27] = Acute toxicity in Swiss albino mouse assessed as relative brain weight at 5 mg/kg, po measured after 7 days (reference value: 1.63 +/- 0.13 %); type: organism-based; details: in vivo, 168 h, time 7 day
[28] = Acute toxicity in Swiss albino mouse assessed as relative kidney weight at 50 mg/kg, po measured after 7 days (reference value: 1.25 +/- 0.08 %); type: organism-based; details: in vivo, 168 h, time 7 day
[29] = Acute toxicity in Swiss albino mouse assessed as relative heart weight at 1000 mg/kg, po measured after 7 days (reference value: 0.51 +/- 0.02 %); type: organism-based; details: in vivo, 168 h, time 7 day
[30] = Acute toxicity in Swiss albino mouse assessed as relative uterus weight at 300 mg/kg, po measured after 7 days (reference value: 1.63 +/- 0.71 %); type: organism-based; details: in vivo, 168 h, time 7 day
Calvarial osteoblast [31] = test: Induction of osteoblast differentiation in mouse calvarial osteoblast assessed as increase in ALP activity using PNPP as substrate at 1 pM incubated for 48 hrs by spectrophotometric analysis; type: functional, cell-based

With `CCCCN(C)C(=O)CCCCOc1ccc([C@H]2c3ccc(OC)cc3OC(C)(C)[C@@H]2c2ccccc2)cc1` the Activity (Calvarial osteoblast [1]) was “Active”, the Activity (Mus musculus [2]) was “Active” and the Activity (Mus musculus [3]) was “Active”. The C0 at 24 h [4] was 610 ng/mL, the k el at 24 h [5] was 5.39e-05 s⁻¹ and the half-life [6] was 217 min. For the same compound, the Tmax [7] was 1.5 h, the Activity [8] was 20.38 g and the Activity [9] was 19.61 g. The Activity [10] was 18.42 g, the Activity [11] was 306.33 U/L and the Activity [12] was 17.44 U/L. The Activity [13] was 17.18 U/L, the Activity [14] was 3.97 g/dL and the Activity [15] was 15 µg/mg. It also gave an Activity [16] of 13.98 µg/mg, an Activity [17] of 0.14 nM/mg and an Activity [18] of 41.54%. It also gave an Activity [19] of 46.03%, an Activity [20] of 6.99% and an Activity [21] of 1.25%. It also gave an Activity [22] of 0.35 g, an Activity [23] of 0.28 g and an Activity [24] of 0.26 g. For the same compound, the Activity [25] was 0.27 g, the Activity [26] was 4.84% and the Activity [27] was 1.46%. The Activity [28] was 1.09%, the Activity [29] was 0.57% and the Activity [30] was 1.23%. For the same compound, the Activity (Calvarial osteoblast [31]) was “Active”.

Source: ChEMBL document CHEMBL4680077, “Differentiation of skeletal osteogenic progenitor cells to osteoblasts with 3,4-diarylbenzopyran based amide derivatives: Novel osteogenic agents” (Eur J Med Chem, 2016)
